Measured values as given in PubChem BioAssay.
Inconclusive results are not listed.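 How the source made its calls, unless noted: active means cell viability at or below a set limit in both duplicate runs, the limit being the all-compound median minus 4 SD (cut at about 23% in these data, passing the limit was not always enough); inconclusive means no clear call, values can overlap the other calls; inactive means the rest.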

What was measured:
[1] = S. cerevisiae growth inhibition in permissive medium (OD615), pilot counter-assay for S. cerevisiae lifespan shortening project, permissive growth control (AID 705;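 active means growth inhibition above 25% in both replicates, a cutoff set 3 SD above the mean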); conditions: OD615, 24 h, at 10 µM, stronger effect = higher value
In short: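 System: S. cerevisiae with engineered DeaD lifespan system. Medium: SC raffinose/galactose permissive medium. Doses: single compound dose of 10 µM, 0.25% DMSO final. Schedule: 24 h exposure, 30 °C. Measured by: OD615 turbidity read. Read-out: growth inhibition.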

[2] = S. cerevisiae growth inhibition in restrictive medium, OD615, pilot screen, restrictive growth control, yeast lifespan reduction project (AID 706;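 active means growth inhibition above a set limit, 3 SD over mean compound inhibition, in both replicates, cut at about 43% in these data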;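 further: modified DeaD lifespan yeast strain shifted to restrictive glucose medium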); conditions: OD615, 48 h, at 10 µM, stronger effect = higher value
In short: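 Assay system – genetically modified Saccharomyces cerevisiae, DeaD replicative lifespan assay strain · Medium – CSMM-D glucose medium · Doses – 10 µM compound, 0.25% DMSO · Times – 4 h pre-incubation, 48 h exposure at 30 °C · Signal – optical density at 615 nm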

[3] = doxorubicin toxicity protection in MRP-1 cells – H69AR cells, CellTiter-Glo, duplicate, MRP-1 activator project, pilot screen (AID 807;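 active means viability increase at or above a cutoff of the median across tested compounds plus 3 SD, cut at about 8.5% in these data, passing the limit was not always enough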;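 further: compound pretreatment 18-22 h then 72 h combined with doxorubicin; 0% = doxorubicin alone and 100% = vehicle without doxorubicin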); conditions: H69AR viability with doxorubicin, CellTiter-Glo luminescence; at 10 µM; stronger effect = higher value
[4] = viability of HCT116 without oncogenic beta-catenin – human colon tumor cells, pilot screen (AID 823); conditions: HCT116 beta-catenin knockout viability, CellTiter-Glo, 60 h; at 10 µM; stronger effect = lower value;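 further: 0% = wells killed by 20 µM Hyamine and 100% = untreated DMSO cell wells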
[5] = viability of PTEN-null HCT116 cells – cell-based, HCT116 clonal line, CellTiter-Glo, pilot screen (AID 824;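 active means viability at or below 27.92% in each of two runs, the all-compound median minus 4 SD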;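 further: 0% = 20 µM Hyamine control and 100% = vehicle cell control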); conditions: HCT116 PTEN-deleted viability, 60 h, at 10 µM, stronger effect = lower value
[6] = RAM pathway blockade in budding yeast – dse1pr::URA3 reporter, 5-FOA selection, pilot screen (AID 869;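 active means inhibition over a set limit, the all-compound mean plus 3 SD, in both replicate runs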;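 further: 0% = DMSO wells with no growth and 100% = 10 µM 1-NA-PP1 with full growth; RAM network block rescues cells from 5-FOA so hits raise OD615 growth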); conditions: S. cerevisiae dse1pr::URA3 5-FOA growth, OD615, 2 d; at 10 µM; stronger effect = higher value; strain carries analog-sensitive mutant Cbk1 kinase
[7] = RAM signaling pathway blockade in yeast – S. cerevisiae, Pdr1DBD-CYC8 efflux-inhibited sensitized strain, primary screen (AID 1298;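 active means RAM network inhibition above 8.4% in each of two replicates, 3 SD over the compound average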;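 further: 0% = DMSO untreated cells without growth and 100% = 10 µM 1-NA-PP1 full growth; higher means more yeast growth rescued from 5-FOA killing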); conditions: S. cerevisiae cbk1-as DSE1-URA3 strain, 5-FOA growth OD615, 2 d; at 50 µM; stronger effect = higher value

CC(C)Oc1ccc(/C(O)=C2/C(=O)C(=O)N(CCCN3CCOCC3)C2c2ccncc2)cc1 (stereo unspecified)
inactive: growth inhibition [1] -3.48% | growth inhibition [2] -4.07% | viability increase [3] -3.89% | viability [4] 93.3% | viability [5] 89.3% | inhibition [6] 0.95% | RAM network inhibition [7] -0.41%

CCSC(C)CC1CC(=O)CC(=O)C1 (stereo unspecified)
inactive: growth inhibition [1] -11.7% | growth inhibition [2] 6.03% | viability increase [3] 0.29% | viability [4] 94% | viability [5] 89.9% | inhibition [6] 1.39% | RAM network inhibition [7] 2.13%

CCc1ccc(C2CC(c3ccc(C)cc3)n3nc(N)nc3N2)cc1 (stereo unspecified)
inactive: growth inhibition [1] 5.21% | growth inhibition [2] 24.1% | viability increase [3] 0.11% | viability [4] 101% | viability [5] 107% | inhibition [6] 1.35% | RAM network inhibition [7] 8.9%

CCN(CC)S(=O)(=O)c1ccc(Cl)c(C(=O)Nc2nnc(C)s2)c1
inactive: growth inhibition [1] -6.93% | growth inhibition [2] 1.45% | viability increase [3] 0.43% | viability [4] 93.1% | viability [5] 95.7% | inhibition [6] -0.08% | RAM network inhibition [7] 4.33%

CCCC(=O)NCCc1nc2ccccc2n1CCC
inactive: growth inhibition [1] -7.3% | growth inhibition [2] 2.73% | viability increase [3] 0.5% | viability [4] 102% | viability [5] 101% | inhibition [6] 2.72% | RAM network inhibition [7] -1.16%

COC(=O)NCc1ccc(Cl)c(Cl)c1
inactive: growth inhibition [1] 0.76% | growth inhibition [2] -7.57% | viability increase [3] -1.07% | viability [4] 85.4% | viability [5] 88.6% | inhibition [6] 0.09% | RAM network inhibition [7] 4.44%

O=C(O)c1cccc(-n2cnnn2)c1
inactive: growth inhibition [1] 1.37% | growth inhibition [2] 1.52% | viability increase [3] 0.82% | viability [4] 104% | viability [5] 101% | inhibition [6] 1.06% | RAM network inhibition [7] 4.03%

COc1cc(C2C(C#N)=C(C)NC3=C2C(=O)CC(C)(C)C3)ccc1OCCO (stereo unspecified)
inactive: growth inhibition [1] -9.96% | growth inhibition [2] -14.6% | viability increase [3] -0.94% | viability [4] 97.8% | viability [5] 104% | inhibition [6] 1.43% | RAM network inhibition [7] 3.55%

CC(=O)c1cccc(NC(=O)Nc2cc3sccc3n2C)c1
inactive: growth inhibition [1] 10.3% | growth inhibition [2] 10.1% | viability increase [3] -3.17% | viability [4] 98.2% | viability [5] 95.9% | inhibition [6] 0.69% | RAM network inhibition [7] 5.08%

C=C(C)Cn1c(C(C)NC(=O)CCC)nc2ccccc21 (stereo unspecified)
inactive: growth inhibition [1] -26.1% | growth inhibition [2] -7.25% | viability increase [3] -3.54% | viability [4] 83.9% | viability [5] 86.7% | inhibition [6] 1.8% | RAM network inhibition [7] 0.47%

C=CCN(C1CCCCC1)S(=O)(=O)c1ccc2c(c1)oc(=O)n2C
inactive: growth inhibition [1] -16.7% | growth inhibition [2] -11.6% | viability increase [3] -4.14% | viability [4] 86.5% | viability [5] 80.4% | inhibition [6] 2.28% | RAM network inhibition [7] 6%

CCOC(=O)c1ccccc1NC(=O)C1COc2ccccc2O1 (stereo unspecified)
inactive: growth inhibition [1] -25.8% | growth inhibition [2] -30.7% | viability increase [3] 4.16% | viability [4] 83.2% | viability [5] 87.8% | inhibition [6] 1.09% | RAM network inhibition [7] 4.22%

CCOC(=O)CC1C(=O)NCCN1C(=O)c1cc2c(=O)n3cccc(C)c3nc2s1 (stereo unspecified)
inactive: growth inhibition [1] -11% | growth inhibition [2] -11.3% | viability increase [3] -3.53% | viability [4] 98% | viability [5] 98.8% | inhibition [6] -0.035% | RAM network inhibition [7] -1.37%

Clc1cccc(Nc2ncnc3c2cnn3-c2ccccc2)c1
inactive: growth inhibition [1] -15.3% | growth inhibition [2] -12.2% | viability increase [3] -2.07% | viability [4] 82.5% | viability [5] 78.6% | inhibition [6] 2.04% | RAM network inhibition [7] 4.85%

CC(=O)C1=C(C)NC(SCC(=O)c2ccc(C)cc2)=C(C#N)C1c1ccco1 (stereo unspecified)
inactive: growth inhibition [1] -5.27% | growth inhibition [2] 32.5% | viability increase [3] -6.5% | viability [4] 49.2% | viability [5] 52.7% | inhibition [6] 4.71% | RAM network inhibition [7] 2.93%

CCCn1c(C(C)NC(C)=O)nc2ccccc21 (stereo unspecified)
inactive: growth inhibition [1] -10.3% | growth inhibition [2] -16.9% | viability increase [3] -1.47% | viability [4] 99.2% | viability [5] 90.7% | inhibition [6] 1.3% | RAM network inhibition [7] 1.25%

CCOC(=O)N1CCC(NC(=O)c2cc3c(-c4ccccc4F)nn(C)c3s2)CC1
inactive: growth inhibition [1] -7.38% | growth inhibition [2] -13.5% | viability increase [3] -3.97% | viability [4] 75.6% | viability [5] 84.2% | inhibition [6] 1.74% | RAM network inhibition [7] 0.42%

O=C(O)c1cccc2c1C(=O)N(C1CCCCC1)C2
inactive: growth inhibition [1] -18.8% | growth inhibition [2] -5.79% | viability increase [3] -1.27% | viability [4] 104% | viability [5] 98.3% | inhibition [6] 1.97% | RAM network inhibition [7] 6.19%
